EBI2 antag – blocks human EBI2 receptor beta-arrestin signaling; EBI2 beta-arrestin recruitment, luminescence, 7a,25-OHC stimulated; 360,000 tested, 0.81% active; inhibition, % at 5 µM; in the data active means inhibition above about 38%;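 further: enzyme fragment complementation signal reports receptor beta-arrestin coupling in cells; 0% = agonist plus DMSO wells and 100% = wells without agonist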
H9c2 TAG inh – inhibitors of triacylglycerol accumulation; H9c2 cells, Nile Red lipid (TAG) fluorescence; cells loaded with 200 µM oleic acid; inhibition, % at 12.5 µM; 230,000 tested, 0.66% active; AID 651582;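 active means pattern-corrected inhibition of lipid staining of at least 50% with the nuclear-stain viability signal not falling by more than 50%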;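 further: 0% = DMSO wells and 100% = triacsin C control wells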
CCR6 antagonist – blocks CCL20-driven beta-arrestin recruitment at human CCR6 | CHO-K1 CCR6 PathHunter beta-arrestin, luminescence, CCL20-stimulated | inhibition, % at 20 µM | 340,000 tested, 0.49% active | AID 493098;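 active means compounds whose inhibition of the agonist-driven luminescence signal at 20 µM reaches about 50%, limit read from the data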;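 further: cells stimulated with CCL20 at 14 nM final; plate controls were DMSO with CCL20 for no effect and DMSO without agonist for full effect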
APJ antag – APJ receptor antagonism; 330,000 tested, 0.32% active; inhibition, % at 20 µM; P35414; CHO-K1 APJ beta-arrestin complementation, luminescence; AID 2521;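 active means inhibition above about 40% at 20 µM, limit read from the data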;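 further: cells challenged with 10 nM apelin-13 agonist together with compound; plate controls were apelin-13 plus DMSO wells for no effect and DMSO wells lacking apelin-13 for full effect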
APJ ag – agonists of human APJ apelin receptor; P35414; CHO-K1 APJ PathHunter beta-arrestin, luminescence; 0% DMSO wells, 100% apelin; activation, % at 20 µM; 330,000 tested, 0.11% active;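 active means activation more than six SD over the plate average, tested at 20 µM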;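 further: 0% = DMSO alone and 100% = apelin-13 at 10 nM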
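Test system – PathHunter CHO-K1 APJ (AGTRL-1) beta-arrestin reporter cells · Input – 1000 cells/well · Compound – single test compound dose, 20 µM final, 1% DMSO · Times – compound stimulation 90 min at 25 °C, detection 60 min · Technique – beta-gal luminescence · Read-out basis – APJ–arrestin association signal · Control set – negative DMSO alone, positive Apelin-13 at 10 nM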
CXCR6 block – CXCR6 (human) receptor inhibition; O00574; CHO-K1 PathHunter CXCR6 beta-arrestin, luminescence; 360,000 tested, 0.36% active; inhibition, % at 20 µM; in the data active means inhibition above about 34%, passing the limit was not always enough;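 further: antagonist mode with CXCL16 agonist at 10 nM final; 0% = 10 nM CXCL16 with DMSO and 100% = unstimulated wells without agonist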
Target sequence (O00574 whole entry, looked up): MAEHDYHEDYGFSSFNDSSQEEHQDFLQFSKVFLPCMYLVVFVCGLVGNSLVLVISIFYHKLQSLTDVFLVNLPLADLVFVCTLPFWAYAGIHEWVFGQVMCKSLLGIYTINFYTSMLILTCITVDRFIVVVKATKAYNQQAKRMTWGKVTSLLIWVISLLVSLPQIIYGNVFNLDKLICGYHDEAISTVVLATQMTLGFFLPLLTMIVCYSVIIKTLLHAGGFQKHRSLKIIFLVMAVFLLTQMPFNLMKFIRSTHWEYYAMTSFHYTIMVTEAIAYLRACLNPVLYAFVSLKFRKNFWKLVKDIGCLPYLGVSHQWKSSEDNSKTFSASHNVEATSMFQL
APJ ag conf – confirmation of human APJ apelin receptor agonists | shares compounds with APJ ag | 310 tested, 10% active | AID 2764 | activation, % at 20 µM | CHO-K1 APJ PathHunter beta-arrestin, luminescence;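 active means activation above 40%, taking the highest of four retests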;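 further: plate controls were DMSO wells for no effect and apelin-13 at 10 nM for full effect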
An asterisk follows results filed as active; . = no result shown. The list is not random: actives were taken first. Their share in the collection is about 1.9%.

SMILES | EBI2 antag | H9c2 TAG inh | CCR6 antagonist | APJ antag | APJ ag | CXCR6 block | APJ ag conf
O=S1(=O)C=C(Sc2nc3ccccc3s2)c2ccccc21 | . | . | 72* | 20 | -3 | . | .
CCN(CC(=O)Nc1ccc(NC(C)=O)cc1)C(=O)c1oc2c(ccc3ccccc32)c1C | -11 | -17 | -19 | -15 | 22* | -14 | 11
CCN(CC)CCNC(=O)c1ccc(NC(=O)c2cc(-c3ccco3)nc3ccccc23)cc1 | 5 | . | 7 | -19 | 55* | 4 | 2
CC(C)CCN(C(=S)NC(=O)C1CCCCC1)c1c(N)n(Cc2ccccc2)c(=O)[nH]c1=O | 2 | 6 | 0 | -7 | 33* | 8 | 39
C=CCn1c(SCCC)nc(O)cc1=O | -11 | . | 1 | -2 | 34* | -6 | 4
CSc1ncc(Cl)c(C(=O)Nc2cccc3ccccc23)n1 | -11 | . | -3 | 20 | -1 | -9 | .
Cc1nn(-c2ccccc2)c(Cl)c1C(=O)N1CCN(c2ncnc3c2cnn3-c2ccccc2)CC1 | -67 | -38 | -23 | -39 | 18* | 7 | 30
CCOC(=O)C1=C(c2ccccc2)Nc2ncnn2C1c1ccc(C(=O)O)cc1 (centres undefined) | 4 | -1 | 4 | 9 | 5 | -8 | .
CCn1ncc(S(=O)(=O)Nc2cccnc2)c1C | -16 | 2 | 4 | -19 | 6 | -6 | .
CN(Cc1ccccc1)S(=O)(=O)c1ccc(NC(=S)NC(=O)C(C)(C)C)cc1 | 14 | . | 21 | 18 | 2 | 26 | .
COc1ccc(-c2nn(-c3ccccc3)cc2/C=N/N2C(=O)CSC2=S)cc1 | -10 | . | -9 | -62 | 18* | -12 | 22
CCN(CC)CCCNC(=O)c1cc(Cl)c(NC(=O)C2=C(C)OCCS2)cc1OC | -8 | . | 7 | 14 | 13* | 1 | 30
COc1ccccc1C(=O)Nc1nc(-c2ccc(S(=O)(=O)N3CCOCC3)cc2)cs1 | -37 | 7 | -7 | -32 | 45* | -23 | 4
N/C(Cc1ccc(Cl)c(Cl)c1)=N\OC(=O)c1cccs1 | -22 | . | -25 | -47 | 19* | -19 | 40*
O=C1C2CC=CCC2C(=O)N1Cc1ccccc1 (centres undefined) | -12 | . | 12 | -16 | -5 | 0 | .
CC1CCN(S(=O)(=O)c2ccc3c(c2)C(=NO)c2cc(S(=O)(=O)N4CCC(C)CC4)ccc2-3)CC1 | -42 | 84* | 16 | 9 | -3 | -9 | .
COc1cccc(CCN2CCC(CNS(=O)(=O)c3cc(-c4cc(C)no4)ccc3C)CC2)c1 | 2 | . | 21 | 5 | 1 | -5 | .
Cc1ccc([C@@H]2CC(=O)[C@@H]3CN(S(=O)(=O)c4ccc(C)cc4)[C@H](c4ccc(Cl)cc4)C[C@@H]3N2S(=O)(=O)c2ccc(C)cc2)cc1 | 6 | 22 | . | . | . | 0 | .
CCC(=O)OCC(=O)N=c1sccn1Cc1ccccc1Cl | -2 | 1 | 5 | 0 | -5 | -3 | .
COc1ccc(/C=N/Nc2cc(C)nc3ccc(Br)cc23)cc1 | -14 | . | 1 | -6 | 17* | -4 | 37
CCOc1cc2[nH]c(=S)n(CC3CCCN3CC)c(=O)c2cc1OCC (centres undefined) | 9 | . | -8 | 16 | 17* | 11 | 25
Cc1cc(Cl)ccc1C(=O)C1CCCN(C(=O)c2cccc(N3CCCC3=O)c2)C1 (centres undefined) | 0 | . | 4 | 11 | -4 | -5 | .
CCOc1ccc2nc(NC(=O)Cc3cccs3)sc2c1 | 9 | 64* | 14 | 5 | 0 | 6 | .
CC1(C(=O)Nc2ccc3ccccc3c2)CCC(=O)N1CCc1c[nH]c2ccccc12 (centres undefined) | 14 | . | . | . | . | -14 | .
N#Cc1ccccc1OCCCN1CCC(C(O)(c2ccccc2)c2ccccc2)CC1 | 1 | . | . | . | . | 6 | .
CCC(C)NC(=O)c1cc(Cl)c(NC(=O)C2=C(C)OCCS2)cc1OC (centres undefined) | 26 | . | 2 | 8 | -1 | 2 | .
Cc1ccc2c(=O)c(CN3CCCCCC3)c(C)[nH]c2c1C | -4 | . | 1 | 13 | 25* | 1 | 34
CCCCCCc1cc2cc(C(=O)Nc3ccccc3)c(=O)oc2cc1O | -33 | . | -99 | -39 | 11* | -70 | 43*
